Reference: PMC4028361 (Immunity, 2014)
Read-outs that look alike come from different tables or passages of the source.

Key:
human Vγ9Vδ2 T cells = assay type: cell-based
Method in brief: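 Target HEK cells had endogenous BTN3A silenced by shRNA and were transiently re-transfected with BTN3A isoforms or position-351 mutants. Cells were pretreated 2 h at 37°C with anti-CD277 agonist mAb 20.1 or zoledronate, washed extensively, then cocultured 4 h at 37°C with polyclonal Vγ9Vδ2 T cells in complete RPMI with 10 μM monensin and labelled anti-CD107a. Cells were then stained for Vδ2 TCR and read by flow cytometry.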

[1] = biological target: BTN3A1 B30.2 charge reversal mutant (H378D, K393D, R412E, R418E, R469E) (Homo sapiens, UniProt O00481, H408D/K423D/R442E/R448E/R499E); assay: Isothermal titration calorimetry, B30.2 charge reversal mutant; assay type: binding; settings: ITC; 25μM protein in cell, 500μM pAg in syringe
Sequence of BTN3A1 B30.2 charge reversal mutant (H378D, K393D, R412E, R418E, R469E) (O00481 322-513 H408D/K423D/R442E/R448E/R499E): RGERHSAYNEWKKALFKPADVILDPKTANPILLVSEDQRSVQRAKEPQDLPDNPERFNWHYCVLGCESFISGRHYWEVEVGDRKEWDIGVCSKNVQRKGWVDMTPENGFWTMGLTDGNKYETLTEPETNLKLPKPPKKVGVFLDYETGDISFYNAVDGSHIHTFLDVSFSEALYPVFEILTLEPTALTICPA

[2] = biological target: extracellular domain of BTN3A1 (Homo sapiens, UniProt O00481); assay: Isothermal titration calorimetry, pAg binding to BTN3A1 extracellular domain; settings: ITC at multiple temperatures (25°C, 15°C); 100μM protein, 2mM cHDMAPP
Sequence of extracellular domain of BTN3A1 (O00481 30-254 limits assumed): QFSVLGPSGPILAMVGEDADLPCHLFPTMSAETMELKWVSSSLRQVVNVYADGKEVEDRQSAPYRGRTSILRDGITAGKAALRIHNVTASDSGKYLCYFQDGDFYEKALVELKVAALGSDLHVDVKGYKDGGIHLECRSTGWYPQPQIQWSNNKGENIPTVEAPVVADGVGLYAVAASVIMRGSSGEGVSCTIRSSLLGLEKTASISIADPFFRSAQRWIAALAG

[3] = biological target: G115 Vγ9Vδ2 TCR / BTN3A1 extracellular domain (Homo sapiens, UniProt O00481); assay type: binding; settings: SPR; 1mM cHDMAPP co-injected
Sequence of G115 Vγ9Vδ2 TCR / BTN3A1 extracellular domain (O00481 30-254): as the sequence (O00481 30-254 limits assumed) above
Method in brief: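 G115 Vγ9Vδ2 TCR was C-terminally biotinylated and multimerized at a 60:1 ratio onto streptavidin-conjugated AmDex polymers. Serial dilutions from 1 ug/ml to 0.03125 ug/ml were injected over immobilized […] BTN3A1, with murine T22 protein also immobilized.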

With O=P(O)(O)C(O)(Cn1ccnc1)P(=O)(O)O [zoledronate, Zoledronic acid monohydrate] the “Vγ9Vδ2 T cell stimulation (CD107a)” value (human Vγ9Vδ2 T cells; BTN3A-silenced cells re-expressing BTN3A1_H351R) was “unable to mediate NBP induced stimulation” and the “Vγ9Vδ2 T cell stimulation (CD107a)” value (human Vγ9Vδ2 T cells; BTN3A-silenced cells re-expressing BTN3A3_R351H) was “able to mediate NBP induced stimulation”.
With C/C(=C\CCP(=O)(O)OP(=O)(O)O)CO [cHDMAPP, hydroxy-methyl-butyl-pyrophosphonate] the “binding to B30.2 charge reversal mutant” value [1] was “no detectable binding”, the “binding to the complete extracellular domain of BTN3A1” value [2] was “unable to detect binding” and the “effect of co-injection on G115 AmDex TCR interaction with immobilized BTN3A1” value [3] was “did not alter observed interactions”.
